NS3 helicase inh: inhibitors of HCV NS3 helicase, primary screen, biochemical, Cy5 molecular beacon fluorescence | Hepatitis C virus NS3 helicase | NS3 helicase DNA unwinding | inhibition, % at 10.9 µM | hit rate 0.56% among 290,000 | AID 1800, 2009;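 active = inhibition above the mean of all tested compounds plus 3 SD, set per campaign, cut at about 35% in these data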;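 note: 0% = DMSO wells and 100% = thioflavine S control wells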
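Measured by: Cy5 fluorescence, 0 and 60 min reads / Assay system: NS3 helicase fragment of HCV / Control set: low DMSO, high thioflavine S at 110 µM / Times: 1 h reaction at 25 °C, ATP-initiated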
CHOP inh: inhibitors of CHOP promoter induction, primary screen, cell-based, unfolded protein response, luciferase reporter; inhibition, % at 10 µM; AID 2732, 2010; CHO-K1 CHOP-promoter luciferase, tunicamycin-induced, 15-18 h; hit rate 3.8% among 220,000;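 active = compounds that reduced the stress-induced luciferase reporter signal by more than about 70% of percent inhibition, limit read from the data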;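 note: 0% = tunicamycin plus vehicle and 100% = wells without tunicamycin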
p97 ATPase inh: inhibitors of human p97 ATPase, primary screen, biochemical | recombinant p97 ATPase, Kinase-Glo ATP luminescence, 3 h | inhibition, % at 8 µM | AID 1481, 2009 | Transitional endoplasmic reticulum ATPase (Homo sapiens), P55072 | hit rate 0.42% among 220,000; in the data active = inhibition above about 15%;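 note: 0% = DMSO vehicle and 100% = wells lacking enzyme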
Target sequence (P55072 whole entry, looked up): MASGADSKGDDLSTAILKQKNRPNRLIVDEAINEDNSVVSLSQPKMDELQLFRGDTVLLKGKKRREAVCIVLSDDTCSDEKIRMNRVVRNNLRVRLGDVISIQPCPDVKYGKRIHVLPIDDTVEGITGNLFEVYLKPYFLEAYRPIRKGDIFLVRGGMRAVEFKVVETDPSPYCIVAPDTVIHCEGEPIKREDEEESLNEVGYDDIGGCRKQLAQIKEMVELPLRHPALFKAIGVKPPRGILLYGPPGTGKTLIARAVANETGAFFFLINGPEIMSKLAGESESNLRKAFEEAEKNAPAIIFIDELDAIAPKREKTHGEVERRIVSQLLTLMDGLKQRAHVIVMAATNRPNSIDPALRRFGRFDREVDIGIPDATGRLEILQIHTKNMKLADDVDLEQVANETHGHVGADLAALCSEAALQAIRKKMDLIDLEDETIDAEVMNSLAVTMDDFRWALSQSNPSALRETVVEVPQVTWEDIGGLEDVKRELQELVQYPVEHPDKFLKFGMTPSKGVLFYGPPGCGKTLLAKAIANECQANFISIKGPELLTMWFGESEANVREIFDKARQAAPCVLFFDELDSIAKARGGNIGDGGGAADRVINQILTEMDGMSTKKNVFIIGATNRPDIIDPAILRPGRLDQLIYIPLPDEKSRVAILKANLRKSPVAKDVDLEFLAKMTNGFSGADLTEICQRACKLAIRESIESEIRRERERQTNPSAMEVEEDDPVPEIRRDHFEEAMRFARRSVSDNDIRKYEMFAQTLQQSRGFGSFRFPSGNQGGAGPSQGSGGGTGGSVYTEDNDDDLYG
PfM18AAP inh: PfM18AAP inhibitors, malaria aminopeptidase, primary screen, biochemical, QFRET, recombinant enzyme. H-Glu-NHMec fluorogenic cleavage. inhibition, % at 7.35 µM. hit rate 1.2% among 290,000;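 active = inhibition above the campaign mean inhibition over all tested compounds plus 3 SD, cut at about 28% in these data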;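 note: 0% = plate median of test compound wells and 100% = 2 mM ZnCl2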
UPR CHOP act: activators of apoptotic CHOP UPR arm, primary screen, cell-based, CHO-CHOP luciferase reporter, luminescence, uHTS | activation, % at 10 µM | UPR activation; percent of tunicamycin response over DMSO baseline | hit rate 0.34% among 330,000;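 active = at 10 µM dose, activation of 40% or more, normalized to positive control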;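 note: 100% = tunicamycin at 10 µg/mL and 0% = DMSO alone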
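System: CHO-CHOP luciferase reporter cell line; amount: 500 cells/well; buffer or medium: F12 medium containing 10% fetal bovine serum; incubation: 6 h compound exposure at 37 °C after overnight seeding; measured by: luciferase luminescence after 10 min with Steady-Glo reagent; evaluation: % reporter activation, DMSO baseline versus tunicamycin full activation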
XBP1 UPR activ: activators of adaptive XBP1 UPR arm, primary screen, cell-based, CHO-XBP1 luciferase reporter, luminescence, uHTS | IRE1-XBP1 UPR activation; percent of tunicamycin response, DMSO as zero | activation, % at 20 µM | hit rate 0.33% among 330,000;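 active = versus positive control, 20 µM dose yields 30% or more activation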;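 note: 100% = tunicamycin at 10 µg/mL and 0% = DMSO only wells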
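Material – CHO cell line with stable XBP1 luciferase reporter · Buffer or medium – F12 plus 10% FBS · Compound – single point, 20 µM final compound, 1% DMSO · Schedule – 16-18 h cell attachment at 37 °C, then 6 h compound exposure · Signal – Steady-Glo luminescence read · Benchmarks – high control tunicamycin 10 µg/mL final, low control DMSO vehicle only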
CHOP UPR conf: activators of apoptotic CHOP UPR arm, confirmation, cell-based, CHO-CHOP luciferase reporter, single concentration; CHO-CHOP cells, CHOP-luciferase reporter luminescence; percent of tunicamycin response, DMSO as zero; activation, % at 10 µM; shares compounds with UPR CHOP act; hit rate 64% among 1,000; AID 463112, 2010; in the data active = activation above about 33%;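 note: 0% = DMSO wells and 100% = tunicamycin 10 µg/mL wells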
Numbers without * were called inactive; . = no result given. An excerpt weighted towards active compounds, which were near 4.5% of everything screened.

SMILES	NS3 helicase inh	CHOP inh	p97 ATPase inh	PfM18AAP inh	UPR CHOP act	XBP1 UPR activ	CHOP UPR conf
COC(=O)C1=C(C(=O)OC)SC2(S1)C(C(=O)OC)=C(C(=O)OC)SC1=C2c2cccc(C)c2NC1(C)C	2	50	-1	11	40*	3	19
CC(CCc1ccccc1)NC(=O)COC(=O)c1ccc([N+](=O)[O-])cc1 (centres undefined)	-13	.	.	-2	0	-2	.
Cc1cc(C)nc(-n2nc(C)cc2Nc2ccccc2)n1	5	-37	1	-1	59*	17	5
Cc1ccc(C)c2sc(N3CCN(C(=O)c4ccc([N+](=O)[O-])o4)CC3)nc12	.	.	.	.	83*	7	61*
O=C(CCN1CCCCO1)N1CCCC(Nc2ccc(F)cc2)C1 (centres undefined)	-3	.	.	-1	1	-1	.
CC(C)Cc1nc2oc3c(N4CCN(CCO)CC4)ncnc3c2c2c1CCCC2	-17	57	2	0	44*	6	-1
CC1(C)CC(=O)C(C=Nc2ccc3[nH]ncc3c2)=C(O)C1	-7	21	1	-3	1	6	.
O=C(Cc1ccccc1)NCC(=O)OCC(=O)c1ccccc1Cl	18	28	-5	1	0	1	.
Cc1cccc(N=Nc2ccc(O)c3ncccc23)c1	-4	105*	1	-2	86*	7	69*
COC(=O)CCn1nnc(-c2cccs2)n1	6	-4	1	0	-3	-1	.
Cn1c2ccccc2c(=O)c2c(=O)n(-c3ccccc3)c(-c3ccc(C(C)(C)C)cc3)nc21	6	-41	-10	-6	59*	21	-2
COc1cccc(/C=N/NC(=O)C(=O)N2CCCC2)c1O	12	43	-5	9	1	-2	.
O=C(Nc1ccc(S(=O)(=O)N2CCCC2)cc1)c1ccc([N+](=O)[O-])o1	.	.	.	.	47*	-3	91*
CC(C)c1ccc(S(=O)(=O)N2CCN(C(=O)CN3C(=O)c4ccccc4C3=O)CC2)cc1	.	.	.	.	-1	0	.
CCc1cccc(NC(=O)C2CC2c2ccccc2)c1 (centres undefined)	0	.	.	17	3	-3	.
CCN1CSC(=S)N(Cc2ccccc2)C1	-5	.	.	-6	86*	0	91*
Oc1[nH]c2ccccc2c1N=NC(=S)N1CCOCC1	-2	4	3	7	254*	18	229*
COC(=O)c1ccccc1NC(=O)CSc1[nH]c(=O)cc(C)c1C#N	-2	-9	0	-4	-3	-3	.
CCc1nnc(NC(=O)CSc2nnc(C)c(=O)n2N)s1	6	.	.	-10	0	-6	.
Cc1ccc(S(=O)(=O)Nc2cccc3cccnc23)cc1	-1	-167	-3	-3	621*	-5	326*
Cc1[nH]n(C)c(=O)c1C(=O)c1c(-c2ccccc2Cl)noc1C	-10	-4	6	7	1	-5	.
Cc1cc(N2CCN(c3ccccc3)CC2)nc(-n2nc(C)cc2C)n1	-4	-111	-4	-4	52*	13	4
O=C(COC(=O)CN1C(=O)COc2ccccc21)NCc1ccc(F)cc1	.	.	.	.	1	-1	.
CN1CCC(NC(=S)NC2CC2)CC1	8	-12	-1	-13	87*	-6	-1
Cc1ccc2nc(SCC(=O)Nc3ccc4c(c3)CCC4)[nH]c2c1	-5	-10	7	-8	4	-2	.
SMILES	NS3 helicase inh	CHOP inh	p97 ATPase inh	PfM18AAP inh	UPR CHOP act	XBP1 UPR activ	CHOP UPR conf
Cc1ccc(C(=O)Nc2c(N)nc(SCC(=O)NCC3CCCO3)[nH]c2=O)cc1 (centres undefined)	-8	.	.	-1	3	-2	.
O=C(Nc1ccc(N2CCOCC2)cc1)c1ccc([N+](=O)[O-])o1	-13	.	.	-8	57*	0	61*
Cc1[nH]c2ccccc2c1/C=N/Nc1nc2ccccc2[nH]1	-47	-222	12	14	87*	5	3
CCOC(=O)CSc1cccc2cccnc12	0	2	1	13	231*	5	202*
Cc1cc(C(=O)c2ccccc2)c(NC(=O)CCl)s1	7	-152	9	19	45*	3	4
COc1ccc(CC(=O)Nc2cccc(-c3nnc(-c4ccccc4)o3)c2)cc1OC	8	.	-4	-4	.	.	.
COc1cc(NC(=O)CSc2nc3[nH]ncc3c(=O)n2-c2ccc(Cl)cc2)cc(OC)c1	-24	.	.	12	6	-4	.
O=c1c2c3c(sc2ncn1/N=C/c1ccc([N+](=O)[O-])o1)CCCC3	10	57	4	0	213*	-9	195*
Cc1cccc(C(=O)Nc2ccc(C(=O)/C=C/c3ccncc3)cc2)c1	-17	.	.	-3	49*	-9	-9
Oc1c(C(c2ccccn2)N2CCC(Cc3ccccc3)CC2)cc(Cl)c2cccnc12 (centres undefined)	2	-346	11	2	43*	14	74*
CSc1nnc(NC(=O)c2nc(S(=O)(=O)Cc3ccccc3F)ncc2Cl)s1	1	.	.	-45	44*	-9	77*
Cc1cnnn1-c1ccc(C(=O)CCl)cc1	3	92*	-2	-12	132*	-7	-9
COc1cccc(-c2ccc(C#N)c(OC(=O)c3c(Cl)cccc3Cl)n2)c1	5	36	13	-16	1	-4	.
COc1ccc([N+](=O)[O-])cc1NC(=O)COC(=O)c1ccc(O)cc1	-4	-17	7	5	-1	-3	.
COC(=O)c1ccc(/C=N/Nc2nc(C)c(C)s2)cc1	5	-41	3	-8	7	0	.
CC12CN3CC(C)(CN(C1)C3c1ccc3c(c1)OCO3)C2O (centres undefined)	-7	8	9	0	-1	-2	.
CCOC(=O)c1cn(CC(=O)Nc2cccc(F)c2)nn1	4	10	2	-5	-2	3	.
COc1ccc2nc(Nc3nc(CSc4nc5ccccc5s4)cc(=O)[nH]3)nc(C)c2c1	.	.	.	.	3	1	.
COC(=O)c1c(NC(=O)C(Cl)Cl)sc2c1C(C(=O)OC)CC2 (centres undefined)	5	80*	-5	-2	45*	18	30
